Bioassay records (PubChem)
Sampled rows, rich in hits. Any-hit rate of the full collection: about 1.4%.
cardiac RTF act: increases calcium sensitivity of human cardiac regulated thin filaments | IANBD-labeled TnC RTF fluorescence at EC20 calcium; 0% EC20 calcium, 100% full calcium | activation, % at 7.2 µM | P19429+P45379 | AID 493008 | actives 0.24% (n = 340,000);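 active = activation above the mean over all tested compounds plus 3 SD, cut at about 30% in these data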;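 note: rise in fluorescence read as greater calcium sensitivity of cardiac thin filaments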
CRFR2-BP ag: agonists of human CRF-binding protein/CRF-R2 receptor complex; actives 0.46% (n = 350,000); activation, % at 13.2 µM; HEK293 CRF-R2/CRF-BP, calcium dye fluorescence (FLIPR); percent of saturating CRF peptide response;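 active = activation of at least 50%, plus an integration ratio under a set limit after plate pattern correction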;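 note: plate controls were neutral control wells without compound for no effect and CRF at EC100 for full effect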
DDE Tn7 FP inh: DD(E)-Tn7 binding inhibition, primary FP screen | P02675 | FP displacement of FITC-Tn7 peptide from fibrin DD(E); 0% = median of compound wells per plate | inhibition, % at 8.3 µM | actives 0.13% (n = 370,000);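 active = inhibition above the mean of compounds falling within the control limits plus 3 SD of them, cut at about 14% in these data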;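 note: 0% = plate median of compound wells and 100% = 10 µM Aha-Tn7 peptide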
Target sequence (P02675 whole entry, looked up): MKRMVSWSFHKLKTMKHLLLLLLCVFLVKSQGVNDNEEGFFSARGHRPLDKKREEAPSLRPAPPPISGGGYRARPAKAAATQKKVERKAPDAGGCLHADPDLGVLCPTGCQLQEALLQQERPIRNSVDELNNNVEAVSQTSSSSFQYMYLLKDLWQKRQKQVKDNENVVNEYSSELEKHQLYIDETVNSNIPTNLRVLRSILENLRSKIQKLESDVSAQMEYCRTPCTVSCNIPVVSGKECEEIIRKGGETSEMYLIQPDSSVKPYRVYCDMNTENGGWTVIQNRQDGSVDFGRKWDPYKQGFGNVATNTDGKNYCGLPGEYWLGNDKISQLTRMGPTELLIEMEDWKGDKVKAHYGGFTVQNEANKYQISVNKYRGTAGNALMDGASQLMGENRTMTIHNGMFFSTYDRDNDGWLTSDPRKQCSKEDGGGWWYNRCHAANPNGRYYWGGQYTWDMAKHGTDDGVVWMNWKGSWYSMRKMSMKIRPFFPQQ
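System: human fibrin DD(E); quantity: Fibrin-DD(E) at 2 µM final; also added: fluorescent Tn7 probe at 0.1 µM; compound dosing: single nominal test concentration of 8.3 µM per compound; schedule: 10 min preincubation, 3 h with tracer, room temperature; detection: fluorescence polarization of the labelled Tn7 tracer; repeats: one replicate per compound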
Tn6 DDE FP: DD(E)-Tn6 binding inhibition, primary FP screen | inhibition, % at 8.3 µM | actives 0.21% (n = 370,000) | P02675 | Fibrin DD(E) TRITC-Tn6 fluorescence polarization displacement | AID 720509;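 active = inhibition above a per-campaign cutoff: mean of compounds within control limits plus 3 SD, cut at about 15% in these data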;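 note: 0% = median of all compound wells on the plate and 100% = blocking peptide control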
CRFBP-R2 block: antagonists of CRF-binding protein/CRF-R2 receptor complex | HEK293 CRF-R2/CRF-BP, CRF-induced calcium fluorescence | inhibition, % at 11.8 µM | actives 0.59% (n = 350,000) | AID 588475;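 active = inhibition of the ligand-induced calcium signal above about 50% at the single tested concentration, limit read from the data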
RTF Ca sens inh: cardiac RTF calcium desensitization; P19429+P45379; IANBD-labeled cardiac RTF, Ca2+ fluorescence; inhibition, % at 7.15 µM; actives 0.12% (n = 340,000); AID 493244;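 active = inhibition above the mean inhibition of all tested compounds plus 3 SD, cut at about 17% in these data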;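 note: assay run at fixed EC70 calcium of 1.6 mM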
The depositor's hits bear a star; / = no result given.

SMILES | cardiac RTF act | CRFR2-BP ag | DDE Tn7 FP inh | Tn6 DDE FP | CRFBP-R2 block | RTF Ca sens inh
CCOC(=O)c1nnn(-c2nonc2N)c1CN(C)C1CCCCC1 | -1 | -2 | 9 | 2 | 60* | -5
CC(NC(=O)c1ccccc1)C(=O)N/N=C/c1ccco1 (stereo not given) | -3 | 1 | 0 | -4 | 4 | -11
COc1cccc(NS(=O)(=O)c2c(C)n(C)c(=O)n(C)c2=O)c1 | 6 | -1 | -8 | 0 | 9 | -8
CCN1CCc2c(sc(NC(=O)c3ccc(S(=O)(=O)N(C)c4ccccc4)cc3)c2C(=O)NC)C1 | 52* | 162* | / | / | -146 | -44
CCOC(=O)Oc1ccc2c(=O)c(Oc3cccc(C)c3)coc2c1 | -9 | -4 | 6 | 4 | 52* | -2
CCCCCN(C(=O)CCC(=O)OCC(=O)c1c(C)cc(C)cc1C)c1c(N)n(CCCC)c(=O)[nH]c1=O | -12 | -1 | -7 | 3 | 52* | -2
Cc1ccc(CNc2nc3cc(-c4ccccc4)sc3c(=O)n2C)c(C)c1 | / | / | 4 | 0 | / | /
COc1ccccc1C1C2=C(N=c3s/c(=C/c4cccc(OCC(=O)O)c4)c(=O)n31)c1ccccc1CC2 (stereo not given) | 0 | 0 | 1 | -8 | 65* | -17
CC(C)CC1=NN2C(=N)/C(=C\c3coc4ccccc4c3=O)C(=O)N=C2S1 | 230* | 306* | -6 | -12 | -287 | -257
O=C(COC(=O)c1ccc(Sc2ncn[nH]2)c([N+](=O)[O-])c1)Nc1ccc(Cl)c(Cl)c1 | / | / | 4 | -4 | / | /
O=C(c1ccc([N+](=O)[O-])cc1)N(Cc1ccc(Cl)cc1)N1C(=O)CCCC1=O | -2 | 157* | 0 | 6 | -42 | 1
COCCn1c(-c2ccc(OC)cc2)nc2ccccc21 | 2 | 0 | 0 | -1 | 3 | -10
C#CCN1C=CC(=O)[C@@H](OC(=O)Nc2ccc(Cl)cc2)[C@H]1c1ccccc1Br | -7 | 3 | 5 | -1 | -13 | -8
CC(C)(C)c1ccc(C(=O)Nc2cc(Cl)ccc2-c2nn[nH]n2)cc1 | / | / | -4 | -2 | / | /
Nn1c(SCC(=O)Nc2ccccc2-c2ccccc2)nnc1-c1n[nH]c2c1CCC2 | / | / | -4 | 6 | / | /
CC(=O)NC(Cc1cccc(C)c1)C(=O)NC1CCN(c2ncccc2[N+](=O)[O-])CC1 (stereo not given) | 4 | -2 | -1 | 6 | 57* | -7
O=C(O)c1ccccc1Nc1cc(Cl)c2nonc2c1[N+](=O)[O-] | 5 | -1 | 6 | 6 | -12 | -2
COc1ccccc1C1SCCN1S(=O)(=O)c1cccc(C(F)(F)F)c1 (stereo not given) | 4 | 2 | 1 | 1 | -16 | -2
CCCCC(=O)NC(=S)NNC(=O)c1ccc(Cl)cc1Cl | 1 | 111* | -2 | -9 | 37 | -4
O=[n+]1c2c(n([O-])c3cc(F)c(N4CCCC4)cc31)CCCC2 | 79* | 55* | 1 | 12 | -20 | -84
O=c1[nH]c2ccc(Cl)cc2[nH]1 | -2 | 2 | 2 | 4 | 109* | -3
CCCN1C(=O)/C(=C\C=C2\N(CC)c3ccccc3C2(C)C)SC1=S | 90* | 125* | -2 | -8 | -214 | -110
CCOC(=O)C1CCCN(C2=NC(=O)/C(=C/c3ccc(N(C)C)cc3)S2)C1 (stereo not given) | 65* | 69* | -30 | 3 | -46 | -91
O=C(c1ccccc1)c1ccc2c(c1)OCCOCCOCCO2 | 3 | 0 | 6 | 3 | 6 | -9
CCCCCC(=O)Nc1cc(S(=O)(=O)O)cc2cc(S(=O)(=O)O)cc(O)c12 | -49 | -1 | -8 | -2 | -1 | 67*
SMILES | cardiac RTF act | CRFR2-BP ag | DDE Tn7 FP inh | Tn6 DDE FP | CRFBP-R2 block | RTF Ca sens inh
Cc1ccc(C(=O)O)cc1-c1ccc(C=C2C(=O)c3ccccc3C2=O)o1 | -8 | 75* | -3 | -4 | -34 | 0
O=c1c2c(C(F)(F)F)cc(C(F)(F)F)nc2[nH]n1-c1ccccc1 | 1 | -1 | -4 | -1 | 12 | -2
COc1ccc(S(=O)(=O)Nc2nc3ccccc3nc2NCC2CCCO2)cc1 (stereo not given) | -4 | -1 | 0 | -2 | 113* | 2
COc1ccc(CNC(=O)CN(Cc2ccccc2)C(=O)c2csnn2)cc1 | -5 | 1 | 1 | 2 | -10 | -9
COC(=O)C1=NN(C(=O)c2ccc(Cl)cc2)C(O)(c2ccccc2)C1 (stereo not given) | 4 | 72* | -3 | 7 | 14 | -2
C[C@@H](CCCCC1(C)OCCO1)CCC(=O)N(c1ccccc1)c1ccccc1 | / | / | 7 | 3 | / | /
Nc1ccccc1SC1CC(=O)N(c2ccc3c(c2)OCO3)C1=O (stereo not given) | / | -1 | -2 | 10 | 84* | /
CN(C)c1ccc(/C=C2\N=C(C(C)(C)C)OC2=O)cc1 | 30* | 22 | 5 | -3 | -31 | -14
O=C1S/C(=C\c2ccc(N3CCOCC3)o2)C(=O)N1Cc1c(F)cccc1Cl | 100* | 16 | 0 | 4 | -29 | -43
C#CCOCCOCCOCCNc1nc(N2CCN(C(=O)Cn3cc(CCO)nn3)CC2)nc(N2CCN(C(=O)[C@H](CCCCN)n3cc(CC(C)O)nn3)CC2)n1 (stereo not given in full) | 0 | -3 | 6 | 4 | 53* | -6
Cc1ccccc1Cn1ccc2ccc(-c3ccc4ccn(Cc5ccccc5)c4c3)cc21 | / | / | 2 | 6 | / | /
Cc1ccc([C@H]2N[C@]3(CCCN(Cc4ccc(C(F)(F)F)cc4)C3=O)[C@H]3C(=O)N(Cc4ccccc4)C(=O)[C@@H]23)cc1 | / | 4 | 3 | -2 | -7 | /
C#CCOCCOCCOCCNc1nc(N2CCN(C(=O)CCCCCCCCCCNC(=O)[C@H]([C@@H](C)CC)n3cc(CCCCN=C(N)N)nn3)CC2)nc(N2CCN(C(=O)CCCCCCCCCCNC(=O)[C@H](CO)n3cc(CCCCCN)nn3)CC2)n1 | -4 | 76* | / | / | -189 | 11
Cc1cc(O)c2c(c1)C(=O)c1cccc(O)c1C2=O | / | / | 9 | 9 | / | /
CC(C)N1CCc2c(sc(NC(=O)c3ccc(S(=O)(=O)N4CCc5ccccc54)cc3)c2C(N)=O)C1 | 15 | 107* | / | / | -188 | -20
Brc1ccc(-c2csc(N3CCOCC3)n2)cc1 | -2 | 0 | -3 | 0 | -7 | 2
COCCN(CCOC)Cc1c(O)ccc2c1O/C(=C\c1ccc(C)o1)C2=O | 147* | 4 | -2 | -1 | 5 | -86
O=C(NNC(=S)NC(=O)c1ccc(Br)cc1)c1ccc([N+](=O)[O-])cc1 | 5 | 95* | 6 | 9 | -9 | -4
